Marks after values point to notes of the source that are not given here.
What was measured:
ethanol-induced ulcers = assay: Ethanol-induced gastric ulcer in rats; type: in vivo, Sprague Dawley male rats
[1] = Pharmacokinetic study in rabbits; type: in vivo, New Zealand White rabbits
WRL-68 cells = assay: MTT cell viability assay on normal human hepatic cells; settings: 24 hours, TQNLC concentration based on amount of TQ
Outline: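 Human normal liver WRL-68 cells were grown in DMEM with 10% FBS, 100 units/mL penicillin and 0.1 mg/mL streptomycin at 37°C under 5% CO2. They were seeded at 1 × 10^5 cells/mL, held 24 h, then exposed to test compound for 24 h. MTT (2 mg/mL) was added for 1 h and A570 read. Viability is % of untreated absorbance; IC50 is the concentration giving 50% growth loss. Cisplatin served as positive control.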

[2] = oral pretreatment 20 mg/kg 1 h before ethanol
[3] = New Zealand White, rabbit, plasma, ip, 10 mg/kg
[4] = TQ in rabbits, single extravascular (IP) dose of TQNLC(20) 10 mg/kg, n = 3
[5] = oral pretreatment 60 mg/Kg 1 h before ethanol

Question: Which “PAS-positive mucus versus ulcer control group (in words)” value (ethanol-induced ulcers; oral 20 mg/kg, PAS staining) does the source give for `COc1ccc2[nH]c([S+]([O-])Cc3ncc(C)c(OC)c3C)nc2c1` (stereo not shown) [Omeprazole] here?
Answer: Its value is “more PAS-positive mucus”.

Question: What about the “Histopathology of stomach versus ulcer control group (in words)” value (ethanol-induced ulcers; oral 20 mg/kg, hematoxylin and eosin) of the same molecule?
Answer: Its value is “improved”.

Question: What about the “I% (inhibition percentage of ulcer area)” value (ethanol-induced ulcers; [2]) of the same molecule?
Answer: Its value is 80.8%.

Question: What about the “UA (ulcer area)” value (ethanol-induced ulcers; [2]) of the same molecule?
Answer: Its value is 183 ± 5.8^b mm^2.

Question: What about the “pH (gastric juice)” value (ethanol-induced ulcers; oral pretreatment 20 mg/kg 1 h before ethanol 5 mL/kg) of the same molecule?
Answer: The value was 6.43 ± 0.2^b.

Question: With `CC1=CC(=O)C(C(C)C)=CC1=O` [Thymoquinone, thymoquinone] as the molecule, how does the AUC(0-inf) [1, 3] read?
Answer: The AUC(0-inf) was 26.822 ± 0.0094 µg·h/mL.

Question: What about the Cmax [1, 3] of the same molecule?
Answer: Its Cmax is 4.81 ± 0.0555 µg/mL.

Question: And the Tmax [1, 3]?
Answer: The Tmax was 3.96 ± 0.19 h.

Question: What about the half-life [1, 3] of the same molecule?
Answer: Its half-life is 4.493 ± 0.015 h.

Question: What about the “CL (clearance)” value [1, 4] of the same molecule?
Answer: The value was 0.71 ± 0.031 L/h/kg.

Question: What about the “Vd (volume of distribution)” value [1, 4] of the same molecule?
Answer: The value was 4.32 ± 0.34 L/kg.

Question: What about the “I% (inhibition percentage of ulcer area)” value (ethanol-induced ulcers; [5]) of the same molecule?
Answer: Its value is 89.1%.

Question: What about the “Mucus (weight of gastric mucosa)” value (ethanol-induced ulcers; [5]) of the same molecule?
Answer: The value was 3.24 ± 0.4^d.

Question: And the “UA (ulcer area)” value (ethanol-induced ulcers; [5])?
Answer: Its value is 112.4 ± 3.2^e mm^2.

Question: What about the “pH (gastric juice)” value (ethanol-induced ulcers; [5]) of the same molecule?
Answer: Its value is 6.5 ± 0.3^c.

Question: Which “IC50 (concentration causing 50% loss of cell growth)” value (WRL-68 cells) does the source give for `N.N.[Cl][Pt][Cl]` [cisplatin] here?
Answer: The value was 5.1 ± 0.28 mg/L.
